Reference: publication PMC8212730 (Clinical and Translational Science, 2021)
Read-outs that look alike come from different tables or passages of the source.

Assays:
[1] = Final population PK model of ivosidenib; format: in vivo, human
[2] = Exposure-safety analysis; format: in vivo, human
[3] = tested on: human CYP3A4; details: cited from earlier work
[4] = single dose 500 mg; cited from earlier work
[5] = tested on: mIDH1 R/R AML; details: 500 mg q.d., cited from earlier work
[6] = Exposure-efficacy analysis; format: in vivo, human; details: human, plasma, oral, AUCss range of quartile
Outline: (§1)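 Plasma drug was measured by LC-MS/MS (ranges 1–1000 and 50–50,000 ng/ml). Data were fitted with a two-compartment population PK model with first-order absorption and elimination. Individual empirical Bayes estimates gave steady-state AUC per patient from the nominal q.d. dose. AUCss was related to CR, CR/CRh, overall response and non-CR/CRh response by logistic regression and Kaplan-Meier plots.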

[7] = tested on: R/R AML; assay: Exposure-efficacy analysis; format: in vivo, human
Outline: as §1

[8] = patients with AML after multiple doses of ivosidenib; PBPK model; cited from earlier work
[9] = human plasma; ref not given; cited from earlier work
[10] = cited from earlier work; for Median time to maximal concentration range: across dose range
[11] = tested on: CYP2C8; details: cited from earlier work
[12] = healthy participants; strong CYP3A4 inhibitor itraconazole; cited from earlier work
[13] = tested on: CYP2B6; details: cited from earlier work
[14] = tested on: corrected QT interval (QTcF); assay: Concentration-corrected QT; format: in vivo, human
Outline: (§2)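 Patients on ivosidenib 500 mg q.d. had triplicate ECGs with time-matched plasma samples, pooled with two other phase I studies (solid tumours, healthy volunteers): 171 patients, 1203 measurements. Plasma drug was measured by LC-MS/MS. A linear mixed-effects model had population intercept and slope with bivariate-normal between-subject variability. Covariates were selected stepwise (likelihood ratio, 0.05). ΔQTcF and 90% CI were predicted at geometric mean Cmax. Fridericia and Bazett corrections were compared.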

[15] = Concentration-corrected QT; format: in vivo, human; details: human, plasma, oral, 500 mg
Outline: as §2

[16] = tested on: CYP2C9; details: in vitro; cited from earlier work
[17] = final population PK model, derived from steady-state parameters and fold changes
[18] = final population PK model, single dose to steady state

N#Cc1ccnc(N2C(=O)CC[C@H]2C(=O)N(c2cncc(F)c2)[C@H](C(=O)NC2CC(F)(F)C2)c2ccccc2Cl)c1 [ivosidenib]
Dose proportionality of exposure ([1]; 100 mg b.i.d. and 300-1200 mg q.d.): slightly less than dose proportional | Predicted Cmax in the typical patient ([1]; 500 mg q.d., steady state, albumin 37 g/L, weight 74.2 kg, no CYP3A4 inhibitor): 4827 ng/mL | Reduction in ivosidenib CL/F ([1]; concomitant fluconazole): 41% | Reduction in ivosidenib CL/F ([1]; concomitant posaconazole): 35% | Reduction in ivosidenib CL/F ([1]; concomitant voriconazole): 36% | Effect of concomitant pantoprazole or famotidine on CL/F ([1]; covariate analysis): did not affect | Impact of mild CYP3A4 inhibitors ([1]; covariate analysis): minimal | Correlation between CL/F and hepatic function indicators ([1]; covariate analysis, patients with mild hepatic impairment): no correlation | Albumin ratio-CL/F exponent ([1]; final population PK model): 0.99 | Albumin ratio-Vc/F exponent ([1]; final population PK model): 1.1 | Baseline albumin-Vc/F exponent ([1]; final population PK model): 0.73 | Decrease in relative bioavailability from single dose to steady state ([1]; final population PK model): 2 fold | Fold change in CL with mild CYP3A inhibitors ([1]; final population PK model): 1.04 | Fold change in CL with other moderate/strong CYP3A inhibitors ([1]; final population PK model): 0.92 | Increase in exposure with a doubling of dose ([1]; final population PK model): ~ 40% | Steady-state Q/F ([1]; final population PK model): 15.8 L/h | Steady-state Vc/F ([1]; final population PK model): 234 L | Steady-state Vp/F ([1]; final population PK model): 151 L | Tlag (zero-order release duration, lag-time) ([1]; final population PK model): 0.27 h | ka (first-order absorption rate constant) ([1]; final population PK model): 1.38 h⁻¹ | Wt-Vc/F exponent ([1]; final population PK model, baseline body weight): 0.92 | Fold change in CL with fluconazole ([1]; final population PK model, concomitant fluconazole): 0.59 | Fold change in CL with posaconazole ([1]; final population PK model, concomitant posaconazole): 0.65 | Fold change in CL with voriconazole ([1]; final population PK model, concomitant voriconazole): 0.64 | First-dose CL/F [1, 17]: 1.63 L/h | First-dose Q/F [1, 17]: 4.8 L/h | First-dose Vc/F [1, 17]: 71 L | First-dose Vp/F [1, 17]: 46 L | Steady-state CL/F ([1]; final population PK model, oral, patients with mIDH1 advanced hematologic malignancies): 5.39 L/h | Steady-state fold change in CL [1, 18]: 1.66 | Steady-state fold change in Frel [1, 18]: 0.5 | Effect of time-varying albumin changes on plasma exposure ([1]; human, in vivo): less than 20% | Increase in AUCss ([1]; moderate/strong CYP3A4 inhibitors): 60% | Incidence of new or worsening all grade ALT ([2]; 253 patients): 15% | Association between incidence of events for all safety end points and AUCss ([2]; logistic regression): no association | Contribution to metabolism of ivosidenib ([3]; CYP3A4): major metabolism pathway | Inducer status ([3]; in vitro, human CYP3A4): inducer | Substrate status ([3]; in vitro, human CYP3A4): substrate | Effect of mild/moderate hepatic impairment on ivosidenib exposure [4]: did not lead to clinically relevant changes in ivosidenib exposure | Rate of CR plus CRh ([5]; 174 patients with mIDH1 R/R AML): 32.8% | Median duration of CR/CRh [5]: 8.2 months | Median time to CR/CRh response [5]: 2 months | AUC ([6]; AUCss quartile 1, 51 patients): 40.9 to 93.1 µg·h/mL | AUC ([6]; AUCss quartile 2, 50 patients): 93.4 to 122 µg·h/mL | AUC ([6]; AUCss quartile 3, 50 patients): 124 to 170 µg·h/mL | AUC ([6]; AUCss quartile 4, 50 patients): 171 to 361 µg·h/mL | Incidence of CR (complete remission) ([7]; AUCss quartile 1): 11 (22%) n | Incidence of CR/CRh ([7]; AUCss quartile 1): 17 (33%) n | Incidence of OR (overall response) ([7]; AUCss quartile 1): 20 (39%) n | Incidence of CR (complete remission) ([7]; AUCss quartile 2): 12 (24%) n | Incidence of CR/CRh ([7]; AUCss quartile 2): 15 (30%) n | Incidence of OR (overall response) ([7]; AUCss quartile 2): 18 (36%) n | Incidence of CR (complete remission) ([7]; AUCss quartile 3): 9 (18%) n | Incidence of CR/CRh ([7]; AUCss quartile 3): 12 (24%) n | Incidence of OR (overall response) ([7]; AUCss quartile 3): 18 (36%) n | Incidence of CR (complete remission) ([7]; AUCss quartile 4): 11 (22%) n | Incidence of CR/CRh ([7]; AUCss quartile 4): 15 (30%) n | Incidence of OR (overall response) ([7]; AUCss quartile 4): 19 (38%) n | Association between nominal AUCss and probability of clinical response ([7]; logistic regression): minimal | Patients with OR ([7]; of 201 patients with R/R AML): 75 patients | Patients with non-CR/CRh response ([7]; of 201 patients with R/R AML): 16 patients | Predicted change in plasma AUC in the presence of itraconazole [8]: 1.44 fold | Protein bound [9]: ~ 90% | Half-life ([10]; after a single dose): 72 to 138 h | Time to steady state ([10]; daily dosing): ≤ 14 days | Median time to maximal concentration range ([10]; multiple dosing): 1.9 to 4.0 h | Median time to maximal concentration range ([10]; single dose administration): 2.4 to 5.5 h | Contribution to metabolism of ivosidenib [11]: minor contributions | Inducer status ([11]; in vitro): may also be an inducer | Change in plasma AUC with itraconazole [12]: 1.69 fold | Contribution to metabolism of ivosidenib [13]: minor contributions | Inducer status ([13]; in vitro): may also be an inducer | Predicted ΔQTcF ([14]; at 6551 ng/ml, geometric mean Cmax for 500 mg q.d.): 17.2 ms | Relationship between ΔQTcF and ivosidenib concentration ([14]; in vivo): significant direct relationship | Increase of ΔQTcF with plasma ivosidenib concentration (slope) ([14]; linear mixed-effects model): 0.00258 msec/(ng/ml) | Cmax [15]: 6550 ng/mL | Inducer status [16]: may also be an inducer
